What was measured:
Gallus gallus = organism: Gallus gallus; experiment: Activation of actin-stimulated chicken gizzard smooth muscle myosin S1 fragment ATPase activity at 100 uM after 10 mins by spectrophotometric analysis
In short: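 Chicken gizzard smooth muscle S1 myosin with actin plus tropomyosin at pCa 6.5, in 20 mM Tris HCl pH 7.5, 15 mM KCl, 6 mM MgCl2, 1 mM ATP. Compound at single 100 uM dose, 10 min at room temperature. Cytophos stop; phosphate read at 650 nm. % activity versus blank-corrected DMSO control.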

Rattus norvegicus [1] = experiment: Positive inotropic activity in Sprague-Dawley rat heart assessed as left ventricular posterior wall thickness end systole at 16 ug/kg/min for 3 mins by echocardiographic analysis (reference value: 2.07 to 2.46 mm); assay type: functional
In short: (§1)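 Male Sprague-Dawley rats, seven weeks old, anaesthetised with 1.5 % isoflurane given by nosecone. Compound infused through the right internal jugular vein, used as a central venous line. Left ventricular dimensions measured by echocardiography.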

Rattus norvegicus [2] = experiment: Positive inotropic activity in Sprague-Dawley rat heart assessed as left ventricle fractional shortening at 2 to 16 ug/kg/min for 3 mins by echocardiographic analysis; assay type: functional
In short: (§2)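 Seven-week-old male Sprague-Dawley rats under 1.5 % isoflurane via nosecone. Drug given through a right internal jugular vein central line. Left ventricular fractional shortening and ejection fraction measured by echocardiography with and without sample, expressed as % increase.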

Rattus norvegicus [3] = experiment: Effect on hemodynamic parameters in Sprague-Dawley rat heart assessed as end-diastolic pressure at 16 ug/kg/min (reference value: 7.68 to 9.64 mmHg); assay type: functional
Rattus norvegicus [4] = experiment: Effect on hemodynamic parameters in Sprague-Dawley rat heart assessed as end-diastolic pressure at 8 ug/kg/min (reference value: 7.68 to 9.83 mmHg); assay type: functional
Rattus norvegicus [5] = experiment: Positive inotropic activity in Sprague-Dawley rat heart assessed as ejection fraction at 16 ug/kg/min for 3 mins by echocardiographic analysis (reference value: 67.16 to 85.81%); assay type: functional; in short: as §2
Rattus norvegicus [6] = experiment: Positive inotropic activity in Sprague-Dawley rat heart assessed as heart rate at 4 ug/kg/min for 3 mins by echocardiographic analysis (reference value: 281 to 347 bpm); assay type: functional
Rattus norvegicus [7] = experiment: Effect on hemodynamic parameters in Sprague-Dawley rat heart assessed as dPdT min at 16 ug/kg/min (reference value: -5462 to -4611 mmHg/s); assay type: functional
Rattus norvegicus [8] = experiment: Positive inotropic activity in Sprague-Dawley rat heart assessed as left ventricular internal diameter end diastole at 8 ug/kg/min for 3 mins by echocardiographic analysis (reference value: 5.66 to 7.80 mm); assay type: functional; in short: as §1
Rattus norvegicus [9] = experiment: Positive inotropic activity in Sprague-Dawley rat heart assessed as left ventricular internal diameter end systole at 4 ug/kg/min for 3 mins by echocardiographic analysis (reference value: 2.50 to 4.78 mm); assay type: functional; in short: as §1
Rattus norvegicus [10] = experiment: Effect on hemodynamic parameters in Sprague-Dawley rat heart assessed as dPdT max at 16 ug/kg/min (reference value: 4162 to 5214 mmHg/s); assay type: functional
Rattus norvegicus [11] = experiment: Positive inotropic activity in Sprague-Dawley rat heart assessed as fractional shortening at 4 ug/kg/min for 3 mins by echocardiographic analysis (reference value: 38.60 to 55.81%); assay type: functional; in short: as §2
Rattus norvegicus [12] = experiment: Effect on hemodynamic parameters in Sprague-Dawley rat heart assessed as end-systolic pressure at 8 ug/kg/min (reference value: 87.48 to 97.85 mmHg); assay type: functional
Rattus norvegicus [13] = experiment: Effect on hemodynamic parameters in Sprague-Dawley rat heart assessed as heart rate at 8 ug/kg/min (reference value: 260 to 322 bpm); assay type: functional
Rattus norvegicus [14] = experiment: Positive inotropic activity in Sprague-Dawley rat heart assessed as heart rate at 8 ug/kg/min for 3 mins by echocardiographic analysis (reference value: 281 to 347 bpm); assay type: functional
Rattus norvegicus [15] = experiment: Positive inotropic activity in Sprague-Dawley rat heart assessed as fractional shortening at 16 ug/kg/min for 3 mins by echocardiographic analysis (reference value: 38.60 to 55.81%); assay type: functional; in short: as §2
Rattus norvegicus [16] = experiment: Positive inotropic activity in Sprague-Dawley rat heart assessed as left ventricular internal diameter end diastole at 16 ug/kg/min for 3 mins by echocardiographic analysis (reference value: 5.66 to 7.80 mm); assay type: functional
Rattus norvegicus [17] = experiment: Positive inotropic activity in Sprague-Dawley rat heart assessed as ejection fraction at 4 ug/kg/min for 3 mins by echocardiographic analysis (reference value: 67.16 to 85.81%); assay type: functional; in short: as §2
Rattus norvegicus [18] = experiment: Positive inotropic activity in Sprague-Dawley rat heart assessed as left ventricular posterior wall thickness end diastole at 8 ug/kg/min for 3 mins by echocardiographic analysis (reference value: 0.88 to 1.54 mm); assay type: functional; in short: as §1
Rattus norvegicus [19] = experiment: Positive inotropic activity in Sprague-Dawley rat heart assessed as left ventricular posterior wall thickness end systole at 4 ug/kg/min for 3 mins by echocardiographic analysis (reference value: 2.07 to 2.46 mm); assay type: functional; in short: as §1
Rattus norvegicus [20] = experiment: Positive inotropic activity in Sprague-Dawley rat heart assessed as left ventricular internal diameter end systole at 8 ug/kg/min for 3 mins by echocardiographic analysis (reference value: 2.50 to 4.78 mm); assay type: functional; in short: as §1
Rattus norvegicus [21] = experiment: Effect on hemodynamic parameters in Sprague-Dawley rat heart assessed as heart rate at 16 ug/kg/min (reference value: 274 to 322 bpm); assay type: functional
Rattus norvegicus [22] = experiment: Positive inotropic activity in Sprague-Dawley rat heart assessed as fractional shortening at 8 ug/kg/min for 3 mins by echocardiographic analysis (reference value: 38.60 to 55.81%); assay type: functional; in short: as §2
Rattus norvegicus [23] = experiment: Positive inotropic activity in Sprague-Dawley rat heart assessed as left ventricular internal diameter end systole at 16 ug/kg/min for 3 mins by echocardiographic analysis (reference value: 2.50 to 4.78 mm); assay type: functional; in short: as §1
Rattus norvegicus [24] = experiment: Positive inotropic activity in Sprague-Dawley rat heart assessed as ejection fraction at 2 to 16 ug/kg/min for 3 mins by echocardiographic analysis; assay type: functional; in short: as §2
Rattus norvegicus [25] = experiment: Positive inotropic activity in Sprague-Dawley rat heart assessed as left ventricular posterior wall thickness end diastole at 16 ug/kg/min for 3 mins by echocardiographic analysis (reference value: 0.88 to 1.54 mm); assay type: functional; in short: as §1
Bos taurus = organism: Bos taurus; experiment: Activation of actin-stimulated bovine cardiac myosin S1 fragment ATPase activity in sarcomere at 10 uM after 10 mins by spectrophotometric analysis
In short: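 Bovine cardiac S1 myosin with actin thin filament complex at pCa 6.5, in 20 mM Tris HCl pH 7.5, 15 mM KCl, 6 mM MgCl2, 1 mM ATP. Compound at 10 μM, 10 min at room temperature. Stopped with Cytophos reagent; liberated phosphate read at 650 nm. % activity calculated relative to DMSO negative control, blank-corrected.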

Rattus norvegicus [26] = experiment: Effect on hemodynamic parameters in Sprague-Dawley rat heart assessed as dPdT max at 8 ug/kg/min (reference value: 4162 to 5214 mmHg/s); assay type: functional
Rattus norvegicus [27] = experiment: Positive inotropic activity in Sprague-Dawley rat heart assessed as heart rate at 16 ug/kg/min for 3 mins by echocardiographic analysis (reference value: 281 to 347 bpm); assay type: functional

Row | Structure (SMILES) | Activity (Gallus gallus) | Activity (Rattus norvegicus [1]) | Activity (Rattus norvegicus [2]) | Activity (Rattus norvegicus [3]) | Activity (Rattus norvegicus [4]) | Activity (Rattus norvegicus [5]) | Activity (Rattus norvegicus [6]) | Activity (Rattus norvegicus [7]) | Activity (Rattus norvegicus [8]) | Activity (Rattus norvegicus [9]) | Activity (Rattus norvegicus [10]) | Activity (Rattus norvegicus [11]) | Activity (Rattus norvegicus [12]) | Activity (Rattus norvegicus [13]) | Activity (Rattus norvegicus [14]) | Activity (Rattus norvegicus [15]) | Activity (Rattus norvegicus [16]) | Activity (Rattus norvegicus [17]) | Activity (Rattus norvegicus [18]) | Activity (Rattus norvegicus [19]) | other results
1 | O=C(NCCCc1ccccc1)NCc1ccccc1 | -3.7% | 3.03 mm | 30.04% | 11.33 mmHg | 10.71 mmHg | 95.44% | 395 bpm | -5405 mmHg/s | 5.97 mm | 3.03 mm | 4740 mmHg/s | 45.67% | 96.04 mmHg | 271 bpm | 412 bpm | 71.65% | 5.57 mm | 76.44% | 1.49 mm | 2.24 mm | Activity (Rattus norvegicus [20]): 1.58 mm; Activity (Rattus norvegicus [21]): 272 bpm; Activity (Rattus norvegicus [22]): 73.53%; Activity (Rattus norvegicus [23]): 1.58 mm; Activity (Rattus norvegicus [24]): 18.27%; Activity (Rattus norvegicus [25]): 1.71 mm; Activity (Bos taurus): 53.3%; Activity (Rattus norvegicus [26]): 4644 mmHg/s; Activity (Rattus norvegicus [27]): 412 bpm
2 | COC(=O)N1CCN(Cc2cccc(NC(=O)Nc3ccc(C)nc3)c2F)CC1 [OMECAMTIV MECARBIL] | -5.5% | 2.77 mm | 20.32% | 6.46 mmHg | 6.21 mmHg | 89.17% | 368 bpm | -6342 mmHg/s | 5.97 mm | 2.63 mm | 6867 mmHg/s | 58.9% | 104.3 mmHg | 292 bpm | 370 bpm | 60.81% | 6.5 mm | 87.85% | 1.23 mm | 2.81 mm | Activity (Rattus norvegicus [20]): 2.33 mm; Activity (Rattus norvegicus [21]): 297 bpm; Activity (Rattus norvegicus [22]): 61.03%; Activity (Rattus norvegicus [23]): 2.55 mm; Activity (Rattus norvegicus [24]): 13.35%; Activity (Rattus norvegicus [25]): 1.36 mm; Activity (Bos taurus): 58%; Activity (Rattus norvegicus [26]): 6143 mmHg/s; Activity (Rattus norvegicus [27]): 367 bpm
